Assay [1] addresses T1, Substance-K receptor (Oryctolagus cuniculus, UniProt P79218).
T1 sequence (P79218 whole entry): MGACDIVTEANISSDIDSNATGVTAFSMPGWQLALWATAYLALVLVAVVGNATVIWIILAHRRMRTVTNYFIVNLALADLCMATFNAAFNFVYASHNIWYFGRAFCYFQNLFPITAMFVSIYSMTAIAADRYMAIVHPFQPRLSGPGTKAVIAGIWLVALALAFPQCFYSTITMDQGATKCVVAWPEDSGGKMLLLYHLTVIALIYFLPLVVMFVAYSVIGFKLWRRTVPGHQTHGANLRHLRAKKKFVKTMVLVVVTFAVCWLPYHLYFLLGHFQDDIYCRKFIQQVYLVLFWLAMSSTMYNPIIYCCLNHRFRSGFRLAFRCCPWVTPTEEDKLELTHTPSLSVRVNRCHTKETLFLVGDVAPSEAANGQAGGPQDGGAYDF
The experiment in a line: Functional potency against Tachykinin receptor 2 (NK2) in rabbit pulmonary artery assay. The conditions noted are these: read-out: pA2 (converted). The gist of the method: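 Rabbit pulmonary artery preparation; antagonism of contractions evoked by the selective NK2 agonist [β-ala8]NKA(4–10); result expressed as pA2. Each determination n ≥ 2, every experiment run in triplicate.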

Assay [2] is filed under the species Homo sapiens. The experiment in a line: In vitro microsomal stability in human liver microsomes (HLM). The class given is functional. On the technique in general: Liver microsomes are vesicles of endoplasmic reticulum, rich in cytochrome P450 enzymes.

Some results are limits rather than exact numbers.

The term half-life denotes the time in which the quantity being followed falls by half. Low readings indicate fast loss, high ones slow loss.

With `O=C1CCC(CCN2CC(N3CCOCC3)C2)(c2ccc(Cl)c(Cl)c2)CN1Cc1ccc(F)cc1` (stereo not drawn), the Kb in assay [1] is 20 nM.
Regarding `CS(=O)(=O)N1CCN(C2CN(CCC3(c4ccc(Cl)c(Cl)c4)CCC(=O)N(CC4CC4)C3)C2)CC1` (stereo not drawn), in assay [2], the half-life is under 10 min. In assay [1], the Kb was 3.16 nM.
For `CN1CCN(C2CN(CCC3(c4ccc(Cl)c(Cl)c4)CCC(=O)N(Cc4ccccc4)C3)C2)CC1` (stereo not drawn), the Kb in assay [1] was 15.8 nM.
For the compound `O=C1CCC(CCN2CC(N3CCOCC3)C2)(c2ccc(Cl)c(Cl)c2)CN1CC1CC1` (stereo not drawn), the half-life in assay [2] was found to be 120 min. Besides, in assay [1], the Kb is 7.94 nM.
With `O=C1CCC(CCN2CC(N3CCCC(O)C3)C2)(c2ccc(Cl)c(Cl)c2)CN1Cc1ccccc1` (stereo not drawn), in assay [1], the Kb is 2 nM.
The same measure, in the same setting: next, `CN(C)S(=O)(=O)N1CCN(C2CN(CCC3(c4ccc(Cl)c(Cl)c4)CCC(=O)N(CC4CC4)C3)C2)CC1` (stereo not drawn): 10 nM.
In the case of `O=C1CC[C@@](CCN2CC(N3CCOCC3)C2)(c2ccc(Cl)c(Cl)c2)CN1CC1CCCCC1`, the half-life in assay [2] came to 84 min. For the same compound, the Kb in assay [1] is 631 nM.
`O=C1CCC(CCN2CC(N3CCCOCC3)C2)(c2ccc(Cl)c(Cl)c2)CN1Cc1ccccc1` (stereo not drawn): the Kb in assay [1] was 2 nM.
For `O=C1CCC(CCN2CC(N3CCS(=O)(=O)CC3)C2)(c2ccc(Cl)c(Cl)c2)CN1Cc1ccccc1` (stereo not drawn), the Kb in assay [1] was 1.26 nM.
Consider `Cc1ccc(CN2CC(CCN3CC(N4CCOCC4)C3)(c3ccc(Cl)c(Cl)c3)CCC2=O)cc1` (stereo not drawn), for which the Kb in assay [1] is 6.31 nM.
Take `NC(=O)N1CCN(C2CN(CCC3(c4ccc(Cl)c(Cl)c4)CCC(=O)N(CC4CC4)C3)C2)CC1` (stereo not drawn): the Kb in assay [1] is 5.01 nM.
For the compound `O=C1CCN(C2CN(CCC3(c4ccc(Cl)c(Cl)c4)CCC(=O)N(CC4CC4)C3)C2)CC1` (stereo not drawn), in assay [1], the Kb was 1.26 nM.
With `CC(=O)N1CCN(C2CN(CCC3(c4ccc(Cl)c(Cl)c4)CCC(=O)N(Cc4ccccc4)C3)C2)CC1` (stereo not drawn), the Kb in assay [1] was 1.58 nM.
The same measure, in the same setting: the figure for `CN(CCO)C1CN(CCC2(c3ccc(Cl)c(Cl)c3)CCC(=O)N(Cc3ccccc3)C2)C1` (stereo not drawn) is 3.16 nM.
On the same count and under the same terms, the figure for `O=C(O)C1CCN(C2CN(CCC3(c4ccc(Cl)c(Cl)c4)CCC(=O)N(CC4CC4)C3)C2)CC1` (stereo not drawn) is 0.398 nM; for `Cc1ccccc1CN1CC(CCN2CC(N3CCOCC3)C2)(c2ccc(Cl)c(Cl)c2)CCC1=O` (stereo not drawn) it is 0.501 nM.
With `O=C1CCC(CCN2CC(N3CCOCC3)C2)(c2ccc(Cl)c(Cl)c2)CN1C1CCCCC1` (stereo not drawn), the half-life in assay [2] is under 10 min. In assay [1], the Kb was 0.126 nM.
In the case of `O=C1CCC(CCN2CC(N3CCNCC3)C2)(c2ccc(Cl)c(Cl)c2)CN1CC1CC1` (stereo not drawn), the Kb in assay [1] was 12.6 nM.
Consider `O=C1CCC(CCN2CC(N3CCC(O)CC3)C2)(c2ccc(Cl)c(Cl)c2)CN1Cc1ccccc1` (stereo not drawn), for which, in assay [1], the Kb is 0.0794 nM.
`O=C1CCC(CCN2CCC(O)(c3ccccc3)CC2)(c2ccc(Cl)c(Cl)c2)CN1Cc1ccccc1` (stereo not drawn) showed a half-life in assay [2] of 30 min. In assay [1], the Kb was 1.26 nM.
For `CNS(=O)(=O)N1CCN(C2CN(CCC3(c4ccc(Cl)c(Cl)c4)CCC(=O)N(CC4CC4)C3)C2)CC1` (stereo not drawn), the Kb in assay [1] was 3.16 nM.
Turning to `CC(=O)NC1(c2ccccc2)CCN(C2CN(CCC3(c4ccc(Cl)c(Cl)c4)CCC(=O)N(CC4CC4)C3)C2)CC1` (stereo not drawn), the Kb in assay [1] is 3.16 nM.
With `O=C1CCC(CCN2CC(N3C4CCC3CC(O)C4)C2)(c2ccc(Cl)c(Cl)c2)CN1Cc1ccccc1` (stereo not drawn), the Kb in assay [1] was 0.631 nM.
On to `O=C1CCC(CCN2CC(N3CCOC(c4ccccc4)C3)C2)(c2ccc(Cl)c(Cl)c2)CN1Cc1ccccc1` (stereo not drawn), for which, in assay [1], the Kb is 10 nM.
Still for that read-out and setting: the figure for `O=C1CCC(CCN2CC(N3CCC(O)CC3)C2)(c2ccc(Cl)c(Cl)c2)CN1CC1CC1` (stereo not drawn) is 1.58 nM; for `CS(=O)(=O)N1CCN(C2CN(CCC3(c4ccc(Cl)c(Cl)c4)CCC(=O)N(Cc4ccccc4)C3)C2)CC1` (stereo not drawn) it is 0.631 nM; for `O=C1CCC(CCN2CC(N3CC[S+]([O-])CC3)C2)(c2ccc(Cl)c(Cl)c2)CN1Cc1ccccc1` (stereo not drawn) it is 0.631 nM.
As for `O=C1CC[C@](CCN2CC(N3CCOCC3)C2)(c2ccc(Cl)c(Cl)c2)CN1CC1CCCCC1`, the half-life in assay [2] was 14 min.
Turning to `CC(=O)NC1CCN(C2CN(CCC3(c4ccc(Cl)c(Cl)c4)CCC(=O)N(CC4CC4)C3)C2)CC1` (stereo not drawn), in assay [1], the Kb is 15.8 nM.
On to `CCOC1CCN(C2CN(CCC3(c4ccc(Cl)c(Cl)c4)CCC(=O)N(CC4CC4)C3)C2)CC1` (stereo not drawn), for which the Kb in assay [1] was 6.31 nM.
Take `NC1CCN(C2CN(CCC3(c4ccc(Cl)c(Cl)c4)CCC(=O)N(CC4CC4)C3)C2)CC1` (stereo not drawn): the half-life in assay [2] stood at 30 min. Besides, the Kb in assay [1] is 2 nM.
For `O=C1CCC(CCN2CC(N3CCOCC3=O)C2)(c2ccc(Cl)c(Cl)c2)CN1Cc1ccccc1` (stereo not drawn), the Kb in assay [1] is 2.51 nM.
`O=C1CCC(CCN2CC(N3CCOCC3)C2)(c2ccc(Cl)c(Cl)c2)CN1Cc1ccccc1` (stereo not drawn): the half-life in assay [2] turned out to be 70 min. Further, the Kb in assay [1] is 0.501 nM.
For the compound `CS(=O)(=O)NC1CCN(C2CN(CCC3(c4ccc(Cl)c(Cl)c4)CCC(=O)N(CC4CC4)C3)C2)CC1` (stereo not drawn), the Kb in assay [1] was 10 nM.
As to `Cc1cccc(CN2CC(CCN3CC(N4CCOCC4)C3)(c3ccc(Cl)c(Cl)c3)CCC2=O)c1` (stereo not drawn), in assay [1], the Kb is 2.51 nM.
As for `O=C1CCC(CCN2CC(N3CCOCC3)C2)(c2ccc(Cl)c(Cl)c2)CN1` (stereo not drawn), in assay [1], the Kb was over 10000 nM.
Compound `NS(=O)(=O)N1CCN(C2CN(CCC3(c4ccc(Cl)c(Cl)c4)CCC(=O)N(CC4CC4)C3)C2)CC1` (stereo not drawn) showed a half-life in assay [2] of over 120 min. Also, the Kb in assay [1] was 1.26 nM.
As for `O=C1CCC(CCN2CC(N3CCOCC3)C2)(c2ccc(Cl)c(Cl)c2)CN1Cc1ccncc1` (stereo not drawn), the Kb in assay [1] is 100 nM.
For the compound `O=C1CCC(CCN2CC(N3CCNCC3)C2)(c2ccc(Cl)c(Cl)c2)CN1Cc1ccccc1` (stereo not drawn), in assay [1], the Kb is 5.01 nM.
Regarding `O=C1CCC(CCN2CC(N3CCC(O)C3)C2)(c2ccc(Cl)c(Cl)c2)CN1Cc1ccccc1` (stereo not drawn), the Kb in assay [1] is 2 nM.
Regarding `O=C1CCC(CCN2CC(N3CCSCC3)C2)(c2ccc(Cl)c(Cl)c2)CN1Cc1ccccc1` (stereo not drawn), in assay [1], the Kb is 1 nM.
Compound `O=C1CCC(CCN2CC(N3CCOCC3)C2)(c2ccc(Cl)c(Cl)c2)CN1CC1CCCCC1` (stereo not drawn) came in with a half-life in assay [2] of 70 min. Further, the Kb in assay [1] is 1.26 nM.
With `CN(CC(CCN1CCC(O)(c2ccccc2)CC1)c1ccc(Cl)c(Cl)c1)C(=O)c1ccccc1` (stereo not drawn), the half-life in assay [2] was under 10 min. Moreover, the Kb in assay [1] was 0.316 nM.

The values are drawn from ChEMBL document CHEMBL1135664, “Structure-activity relationships of 1-alkyl-5-(3,4-dichlorophenyl)- 5-[2-[(3-substituted)-1-azetidinyl]ethyl]-2-piperidones. 1. Selective antagonists of the neurokinin-2 receptor” (J Med Chem, 2002).
